# Reference: PubChem BioAssay
# Calls of active or inactive are those of the source.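 The calls were made as follows, unless noted: active = fluorescence slope higher than the sample average by over 3 SD (cut at about -0.22 in these data, passing the limit was not always enough); inactive = the rest.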
# Key:
# [1] = inhibitors of TNFa-induced NFkB p65 translocation, primary screen, imaging, HUVEC, MLSMR starter and 10KST1 sets (AID 438;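 active = inhibition above 20% together with a positive visual image hit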;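 also: compound added about 3h40 before a 20 min TNFalpha stimulation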;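 as to inhibition: signal is the nuclear over cytoplasmic p65 intensity ratio per well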); conditions: HUVEC TNFa-induced p65 nuclear translocation; cell count: measured here: nuclei count (cytotoxicity indicator), at 2.08 µM; inhibition: at 2 µM, stronger effect = higher value, 0% TNFa-plus-vehicle, 100% no-TNFa wells
# [2] = reduction of polyQ htt aggregates in cells – imaging, exon1htt(103Q)mCFP cells, high-content imaging, primary screen (AID 483;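 active = visual image review flags a hit and inhibition of aggregation exceeds 20%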;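 also: compound exposure lasted 3 days before fixation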;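 as to nuclei count: percent of the per-plate median nuclei count of sample wells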); conditions: exon1htt(103Q)mCFP cell line, aggregate imaging, at 2 µM; inhibition of aggregation: stronger effect = higher value; nuclei count: measured here: cell count, toxicity
# [3] = endothelial E-selectin expression blockers – imaging, HUVEC, immunofluorescence, MLSMR starter and 10KST1 sets, primary screen (AID 487;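 active = visually confirmed hit in the image check and inhibition above 20%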;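 as to inhibition: signal is fraction of cell area covered by stained E-selectin grains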;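 as to nuclei count: 100% = median nuclei count of all wells on the same plate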); conditions: HUVEC TNFalpha-induced E-selectin immunofluorescence imaging, at 2 µM; inhibition: stronger effect = higher value; nuclei count: measured here: cell number, toxicity
# [4] = target: Voltage-gated potassium channel subunit beta-2 (Rattus norvegicus) (UniProt P62483); test: inhibitors of rat Kvbeta2 reductase activity – biochemical, NADPH fluorescence, primary screen (AID 622); conditions: recombinant KvBeta, 4-cyanobenzaldehyde reduction, at 10 µM, stronger effect = higher value;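 also: slope of raw intensity against log time taken from 70 to 1610 s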
# Chain of Voltage-gated potassium channel subunit beta-2 (Rattus norvegicus) (P62483 whole entry, looked up): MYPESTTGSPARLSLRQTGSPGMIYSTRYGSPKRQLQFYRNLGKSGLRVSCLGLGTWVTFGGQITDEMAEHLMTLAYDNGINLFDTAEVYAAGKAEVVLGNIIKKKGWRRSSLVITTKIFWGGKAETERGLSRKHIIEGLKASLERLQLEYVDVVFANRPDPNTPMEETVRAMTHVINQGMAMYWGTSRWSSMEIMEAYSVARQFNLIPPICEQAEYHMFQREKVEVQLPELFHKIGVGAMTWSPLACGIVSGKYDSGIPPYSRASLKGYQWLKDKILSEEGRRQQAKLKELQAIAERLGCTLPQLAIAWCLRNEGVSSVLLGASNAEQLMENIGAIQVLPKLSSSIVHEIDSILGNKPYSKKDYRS
# [5] = target: Voltage-gated potassium channel subunit beta-2 (Rattus norvegicus) (UniProt P62483); test: enhancers of rat Kvbeta2 NADPH turnover – biochemical, NADPH fluorescence, primary screen (AID 623;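 active = NADPH fluorescence slope more negative than the mean of all samples by about 3 SD, 99.7% confidence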;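 also: fluorescence intensity change per second fitted from 20 to 320 s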); conditions: Recombinant KvBeta, NADPH fluorescence decrease slope, 10 min; at 10 µM; stronger effect = lower value
# [6] = target: Muscarinic acetylcholine receptor M4 (Homo sapiens) (UniProt P08173); test: M4-linked GIRK flux change, two-sided – cell-based, HEK293 M4/GIRK, thallium flux, BTC-AM, M4 allosteric agonist project, primary screen (AID 625;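 active = fluorescence slope after compound addition differing from the mean of all tested samples at 99.7% confidence, mostly higher but some lower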;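 also: thallium influx through GIRK channels coupled to M4 in HEK293 cells with BTC-AM dye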); conditions: at 10 µM, actives lie on both sides
# Chain of Muscarinic acetylcholine receptor M4 (Homo sapiens) (P08173 whole entry, looked up): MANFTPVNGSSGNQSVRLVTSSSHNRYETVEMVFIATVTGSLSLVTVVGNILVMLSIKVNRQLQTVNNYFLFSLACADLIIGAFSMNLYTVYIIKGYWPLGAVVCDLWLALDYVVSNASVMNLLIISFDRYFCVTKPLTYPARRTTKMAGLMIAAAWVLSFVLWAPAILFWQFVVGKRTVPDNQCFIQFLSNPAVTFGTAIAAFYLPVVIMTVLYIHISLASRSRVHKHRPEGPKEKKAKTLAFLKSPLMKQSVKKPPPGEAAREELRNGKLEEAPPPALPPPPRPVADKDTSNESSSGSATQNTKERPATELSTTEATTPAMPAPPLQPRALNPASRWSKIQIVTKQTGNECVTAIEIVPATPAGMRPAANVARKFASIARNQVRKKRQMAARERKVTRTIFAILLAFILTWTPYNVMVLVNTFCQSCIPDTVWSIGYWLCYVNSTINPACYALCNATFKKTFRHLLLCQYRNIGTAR
# Procedure, shortened: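 Material: M4/GIRK1/GIRK2 stable HEK293 cell line. Medium: pH 7.3 thallium assay buffer. Dosing: single compound concentration, 10 µM final. Schedule: 1 h dye loading, 2 min kinetic read. Measured by: kinetic fluorescence with BTC-AM dye. Read-out: post-addition slope, 15–24 s, of baseline-normalized fluorescence. Benchmarks: carbachol and DMSO controls.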
# [7] = blockers of RIG-like receptor reporter activation – cell-based, Sendai virus stimulus, luciferase, 10K MLSCN set, TLR/RLR signaling modifier project, primary screen (AID 602276;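 active = inhibition at or above 50% at 10 µM; inactive = inhibition below 50%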;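 also: firefly luciferase from ISG56 promoter only with Renilla not read in this screen; 0% = Sendai virus plus DMSO and 100% = medium plus DMSO without virus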); conditions: HEK293 RL24 IRF3 luciferase reporter, at 10 µM, stronger effect = higher value
# [8] = TLR3 IRF3 reporter activation blockers – cell-based, poly I:C stimulus, luciferase, 10K MLSCN set, primary screen (AID 602277;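 active = inhibition of the reporter signal at or above 50%; inactive = inhibition below 50%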); conditions: HEK293-TLR3 RL24 IRF3 luciferase reporter, at 10 µM, stronger effect = higher value
# [9] = target: Alpha-2C adrenergic receptor (Homo sapiens) (UniProt P18825); test: compounds altering alpha2C-coupled GIRK flux – cell-based, HEK293 alpha2C/GIRK1/2, thallium flux, primary screen (AID 624;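 active = fluorescence slope after compound addition differing from the mean of all screened samples at 99.7% confidence, in either direction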;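 also: slope of fluorescence ratio to pre-addition baseline per second over 15 to 24 s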); conditions: thallium flux BTC fluorescence, at 10 µM, actives lie on both sides
# Chain of Alpha-2C adrenergic receptor (Homo sapiens) (P18825 whole entry, looked up): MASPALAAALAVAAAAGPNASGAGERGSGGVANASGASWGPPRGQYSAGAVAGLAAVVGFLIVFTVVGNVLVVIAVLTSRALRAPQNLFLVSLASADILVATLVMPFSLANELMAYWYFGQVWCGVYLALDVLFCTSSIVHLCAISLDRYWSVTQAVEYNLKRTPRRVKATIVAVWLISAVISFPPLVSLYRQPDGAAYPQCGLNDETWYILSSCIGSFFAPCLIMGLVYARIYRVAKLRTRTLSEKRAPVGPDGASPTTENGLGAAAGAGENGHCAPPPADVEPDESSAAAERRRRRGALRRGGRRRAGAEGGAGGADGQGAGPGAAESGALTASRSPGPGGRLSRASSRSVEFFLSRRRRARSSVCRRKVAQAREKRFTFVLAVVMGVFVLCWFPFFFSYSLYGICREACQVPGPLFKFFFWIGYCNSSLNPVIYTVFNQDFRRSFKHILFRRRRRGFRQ
# [10] = inhibitors of larval lipid processing in zebrafish, primary screen, whole organism, PED6 fluorescence, gall bladder and intestine (AID 686;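 active = a full or partial loss of lipid-probe fluorescence in the fish gall bladder, intestine or both, judged by eye; inactive = no fluorescence loss, or compound toxic to the fish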;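 also: larvae 5 to 7 days old with five fish per well; signal comes from phospholipase A2 cleavage of quenched PED6 carried via bile; overnight exposure to compound and PED6 before scoring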); conditions: Zebrafish larvae PED6 lipid processing, fluorescence scoring; screened at 20 µM (by protocol)
# Procedure, shortened: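 System: live zebrafish larvae aged 5-7 days, whole organism; measure: graded gall bladder and intestinal fluorescence inhibition per well; incubation: overnight exposure; reagent: ingested quenched lipid PED6 at 100 nM; signal: By-eye fluorescence microscopy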
SMILES,cell count [1],inhibition [1],inhibition of aggregation [2],nuclei count [2] [%],inhibition [3],nuclei count [3] [%],fluorescence slope [4],NADPH fluorescence slope [5],fluorescence slope [6],inhibition [7],inhibition [8],slope [9],outcome [10]
Cc1nc(NC(=O)C2CC3CCCC(C2)C3=O)sc1C (stereo unspecified),411,4.4% (inactive),-32.5% (inactive),110,-36.5% (inactive),106,-0.581 (inactive),-4.4e-05 (inactive),0.00306 (inactive),-54.4% (inactive),-87.2% (inactive),–,–
CC(Sc1nnnn1-c1ccccc1)C(=O)Nc1ccc(Cl)cn1 (stereo unspecified),570,-12.8% (inactive),-5.6% (inactive),108,-139% (inactive),131,-0.426 (inactive),2.6e-05 (inactive),0.00566 (inactive),16% (inactive),19.9% (inactive),–,–
COc1ccccc1C(=O)NCC(=O)Nc1ccccc1,258,-2.3% (inactive),14.2% (inactive),94.4,59% (inactive),27.8,-0.451 (inactive),-4.6e-05 (inactive),–,6.26% (inactive),8.93% (inactive),0.00528 (inactive),inactive
C=CCn1c(SCc2cc(=O)n3ccsc3n2)nnc1C1CCCCC1,439,3.8% (inactive),-27.5% (inactive),104,3.6% (inactive),116,-0.561 (inactive),-1.8e-05 (inactive),0.00775 (inactive),9.44% (inactive),21.1% (inactive),–,–
CC(=O)N1c2c(cc(Br)cc2S(=O)(=O)N2CCN(c3ccccn3)CC2)CC1C (stereo unspecified),365,-15.4% (inactive),21.2% (inactive),93.1,-49.9% (inactive),128,-0.523 (inactive),-0.000101 (inactive),0.00651 (inactive),15.6% (inactive),6.87% (inactive),–,–
COCc1nnc(SCC(=O)NC(C)c2ccccc2)n1-c1ccccc1 (stereo unspecified),308,-1.1% (inactive),5.8% (inactive),94.3,-18.5% (inactive),101,-0.434 (inactive),-3.6e-05 (inactive),–,14.7% (inactive),14.9% (inactive),0.00455 (inactive),inactive
CCCN(S(=O)(=O)c1ccc(OCC)cc1)S(=O)(=O)c1cccs1,457,7.4% (inactive),-7.2% (inactive),109,-52.8% (inactive),101,-0.481 (inactive),0.0001 (inactive),0.00646 (inactive),-4.95% (inactive),2.38% (inactive),–,–
CCCn1c2ccccc2c2nnc(SCC(=O)Nc3ncccn3)nc21,696,-4.4% (inactive),-41% (inactive),53.5,-10.4% (inactive),98.8,-0.551 (inactive),-1.7e-05 (inactive),0.00402 (inactive),12.2% (inactive),21.2% (inactive),–,–
CCCn1c2c(c(O)c(C(=O)Nc3ccc(C)cn3)c1=O)CCCC2,483,9.8% (inactive),-6.3% (inactive),96.3,-7.5% (inactive),91.3,-0.546 (inactive),-6e-05 (inactive),0.00777 (inactive),6.86% (inactive),10.7% (inactive),–,–
CCOC(=O)c1sc(NC(=O)CNC(=O)Cn2cnc3sc(C)c(C)c3c2=O)nc1C,260,12.2% (inactive),-12.7% (inactive),112,-61.8% (inactive),109,-0.565 (inactive),-1.6e-06 (inactive),0.00606 (inactive),16.7% (inactive),24.7% (inactive),–,–
CCOC(=O)c1oc2ccccc2c1CSc1nnnn1-c1ccc(OC)cc1,381,-7.7% (inactive),6.8% (inactive),95.4,-102% (inactive),110,-0.54 (inactive),-4.1e-05 (inactive),0.00514 (inactive),25.7% (inactive),30.2% (inactive),–,–
CC(C(=O)Nc1ccccc1-c1ccccc1)N1CCN(C(=O)c2ccco2)CC1 (stereo unspecified),546,-11.2% (inactive),14% (inactive),75,-63.4% (inactive),97.9,-0.395 (inactive),1.3e-05 (inactive),0.00807 (inactive),19.8% (inactive),33.6% (inactive),–,–
O=C(CSc1nc(-c2ccco2)cc(C(F)(F)F)n1)N1CCCc2ccccc21,700,0% (inactive),3.1% (inactive),104,-20.9% (inactive),114,-0.585 (inactive),-2.5e-05 (inactive),0.00488 (inactive),19% (inactive),13.4% (inactive),–,–
COc1ccccc1CN1C(=O)CCC1(C)C(=O)NC1CCCCCC1 (stereo unspecified),452,5.3% (inactive),14.8% (inactive),63.8,-184% (inactive),115,-0.44 (inactive),0.000132 (inactive),0.00525 (inactive),0.126% (inactive),9.28% (inactive),–,–
O=C(Nc1nnc(C2CCCCC2)s1)c1cccs1,511,-8.1% (inactive),-2.9% (inactive),108,-77.2% (inactive),121,-0.437 (inactive),-2.3e-05 (inactive),0.00416 (inactive),-37.9% (inactive),-113% (inactive),–,–
N#Cc1c(-c2ccc3c(c2)OCO3)csc1N,584,-4.7% (inactive),7.8% (inactive),94,-102% (inactive),106,-0.451 (inactive),-4.4e-05 (inactive),–,-35.4% (inactive),-84.4% (inactive),0.00604 (inactive),inactive
CCn1nnc(NC(=O)c2cc3ccccc3o2)n1,332,0.5% (inactive),7.1% (inactive),87.2,-51% (inactive),102,-0.297 (inactive),-7.3e-06 (inactive),0.00628 (inactive),-50.7% (inactive),-120% (inactive),–,–
O=C(CCn1c(=O)c2sccc2n(CC(=O)NCc2ccco2)c1=O)NCc1ccccc1,331,-2.4% (inactive),0% (inactive),100,-60% (inactive),111,-0.566 (inactive),-8.5e-05 (inactive),0.00667 (inactive),-3.97% (inactive),-0.766% (inactive),–,–
CCc1cc2c(NCCC(=O)O)nc(C)nc2s1,222,-13.7% (inactive),13.8% (inactive),79,-7.8% (inactive),104,-0.575 (inactive),-4e-05 (inactive),0.00598 (inactive),2.05% (inactive),15.1% (inactive),–,–
O=C(NCCC1=CCCCC1)C1CCN(S(=O)(=O)c2cccc3nsnc23)CC1,609,7.7% (inactive),4.8% (inactive),94.6,-41.8% (inactive),126,-0.443 (inactive),-6e-05 (inactive),0.0046 (inactive),13.1% (inactive),26.5% (inactive),–,–
COc1ccc(NC(=O)Nc2ccccc2C)c(OC)c1,371,1.5% (inactive),-3.2% (inactive),107,-31.1% (inactive),116,-0.379 (inactive),-7.9e-05 (inactive),–,6.08% (inactive),12.1% (inactive),0.00603 (inactive),inactive
CCOc1ccccc1N1CCN(S(=O)(=O)c2cccc3nsnc23)CC1,453,3.9% (inactive),-10.4% (inactive),94,-6.6% (inactive),106,-0.472 (inactive),2.9e-06 (inactive),0.00356 (inactive),22.8% (inactive),18.5% (inactive),–,–
CN1CC=C2C(C#N)=C(N)C(C#N)(C#N)C(c3cccc(Cl)c3Cl)C2C1 (stereo unspecified),566,-8.5% (inactive),-7.2% (inactive),110,-13.9% (inactive),99.2,-0.399 (inactive),-0.000109 (inactive),0.00362 (inactive),8.89% (inactive),9.8% (inactive),–,–
Cc1cc(C)c(S(=O)(=O)N(C)CC(N)=O)c(C)c1,320,5.1% (inactive),-7.6% (inactive),103,-60.9% (inactive),111,-0.489 (inactive),4.3e-05 (inactive),0.00514 (inactive),-4.02% (inactive),-17.9% (inactive),–,–
c1ccc(-c2cn3c4c(sc3n2)CCCC4)cc1,789,-4.8% (inactive),40% (inactive),118,-34.8% (inactive),116,-0.493 (inactive),-7.1e-06 (inactive),0.00593 (inactive),5.66% (inactive),71.3% (active),–,–
Cc1ccc(CS(=O)(=O)CCC(=O)NCC2CCCO2)cc1 (stereo unspecified),470,7% (inactive),1.1% (inactive),99.3,-191% (inactive),121,-0.31 (inactive),-4.6e-05 (inactive),0.00623 (inactive),6.62% (inactive),8.68% (inactive),–,–
C#CC(CO)N(CCN(Cc1ccccc1)C(C#C)CO)Cc1ccccc1 (stereo unspecified),370,1.8% (inactive),-12.5% (inactive),104,-29.5% (inactive),112,-0.329 (inactive),-5.4e-05 (inactive),0.00458 (inactive),15.5% (inactive),20.6% (inactive),–,–
